According to ChEMBL document CHEMBL3734702, “Design of Specific Serine Protease Inhibitors Based on a Versatile Peptide Scaffold: Conversion of a Urokinase Inhibitor to a Plasma Kallikrein Inhibitor” (J Med Chem, 2015):
Where a SMILES comes first, the peptide text is derived from it. Bridges are numbered along the chain shown (N, C = ends). [ ]: non-standard residue; d: D form. Ala(1-amidino-4-piperidyl) = N=C(N)N1CCC(C[C@H](N)C(=O)O)CC1

Legend:
[1] = target: T1, Suppressor of tumorigenicity 14 protein (Homo sapiens, UniProt Q9Y5Y6); assay: Inhibition of human matriptase after 15 mins using H-D-Ile-Pro-Arg-p-nitroanilide as substrate
T1 sequence (Q9Y5Y6 whole entry): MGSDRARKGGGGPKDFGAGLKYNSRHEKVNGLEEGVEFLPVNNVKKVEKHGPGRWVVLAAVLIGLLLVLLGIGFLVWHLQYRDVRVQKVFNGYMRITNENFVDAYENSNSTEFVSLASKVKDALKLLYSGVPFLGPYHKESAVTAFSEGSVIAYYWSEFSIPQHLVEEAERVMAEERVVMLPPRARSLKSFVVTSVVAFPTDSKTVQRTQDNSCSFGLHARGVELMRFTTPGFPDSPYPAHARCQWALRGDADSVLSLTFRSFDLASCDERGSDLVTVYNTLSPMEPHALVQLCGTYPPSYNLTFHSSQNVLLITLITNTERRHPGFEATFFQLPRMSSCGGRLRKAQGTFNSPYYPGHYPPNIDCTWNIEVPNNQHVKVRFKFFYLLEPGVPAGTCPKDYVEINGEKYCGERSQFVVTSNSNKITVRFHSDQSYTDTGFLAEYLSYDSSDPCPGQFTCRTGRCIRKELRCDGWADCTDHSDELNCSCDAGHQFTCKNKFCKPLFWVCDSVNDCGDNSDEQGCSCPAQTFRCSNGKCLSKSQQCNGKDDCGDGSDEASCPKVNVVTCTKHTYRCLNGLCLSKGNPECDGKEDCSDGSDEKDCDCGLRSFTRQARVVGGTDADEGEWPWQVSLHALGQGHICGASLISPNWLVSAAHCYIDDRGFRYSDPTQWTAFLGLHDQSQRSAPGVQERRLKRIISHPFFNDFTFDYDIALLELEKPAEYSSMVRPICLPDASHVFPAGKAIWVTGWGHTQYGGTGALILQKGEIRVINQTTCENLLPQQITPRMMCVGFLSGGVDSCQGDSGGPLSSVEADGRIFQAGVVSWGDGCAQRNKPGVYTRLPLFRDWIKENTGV

[2] = target: Tissue-type plasminogen activator (Mus musculus, UniProt P11214); assay: Inhibition of mouse tPA after 15 mins using Z-D-Arg-Gly-Arg-p-nitroanilide as substrate
Method in brief: (§1)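 Chromogenic substrate was added at about its KM; for KLK1 this was S-2251. Initial velocities were monitored at 405 nm.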

[3] = target: Prothrombin (Mus musculus, UniProt P19221); assay: Inhibition of mouse thrombin after 15 mins using H-D-Ile-Pro-Arg-p-nitroanilide as substrate; method in brief: as §1
[4] = target: Prothrombin (Homo sapiens, UniProt P00734); assay: Inhibition of human thrombin after 15 mins using H-D-Ile-Pro-Arg-p-nitroanilide as substrate; method in brief: as §1
[5] = target: Vitamin K-dependent protein C (Homo sapiens, UniProt P04070); assay: Inhibition of human activated protein C after 15 mins using H-D-Ile-Pro-Arg-p-nitroanilide as substrate; method in brief: as §1
[6] = target: Tissue-type plasminogen activator (Homo sapiens, UniProt P00750); assay: Inhibition of human tPAn after 15 mins using H-D-Ile-Pro-Arg-p-nitroanilide as substrate; method in brief: as §1
[7] = target: T2, Urokinase-type plasminogen activator (Homo sapiens, UniProt P00749); assay: Binding affinity to human uPA
[8] = target: Urokinase-type plasminogen activator (Mus musculus) (UniProt P06869); assay: Binding affinity to mouse uPA
[9] = target: T2, Urokinase-type plasminogen activator; assay: Inhibition of human uPA for 15 mins using pyro-Glu-Gly-Arg-p-nitroanilide as substrate
[10] = target: Plasma kallikrein (Mus musculus, UniProt P26262); assay: Inhibition of mouse plasma kallikrein for 15 mins using H-D-Pro-Phe-Arg-p-nitroanilide as substrate; format: cell-free; method in brief: as §1
[11] = target: Coagulation factor XI (Homo sapiens, UniProt P03951); assay: Inhibition of human coagulation factor 11a after 15 mins
[12] = target: Urokinase-type plasminogen activator (Mus musculus, UniProt P06869); assay: Inhibition of mouse uPA for 15 mins using pyro-Glu-Gly-Arg-p-nitroanilide as substrate
[13] = target: Kallikrein-1 (Homo sapiens, UniProt P06870); assay: Inhibition of human KLK1 after 15 mins using Val-Leu-Lys-p-nitroanilide as substrate; method in brief: as §1
[14] = target: T3, Serine protease 1 (Bos taurus, UniProt P00760); assay: Inhibition of bovine beta-trypsin after 15 mins using Bz-Ile-Glu(g-OR)-Gly-Arg-p-nitroanilide as substrate; method in brief: as §1
T3 sequence (P00760 whole entry): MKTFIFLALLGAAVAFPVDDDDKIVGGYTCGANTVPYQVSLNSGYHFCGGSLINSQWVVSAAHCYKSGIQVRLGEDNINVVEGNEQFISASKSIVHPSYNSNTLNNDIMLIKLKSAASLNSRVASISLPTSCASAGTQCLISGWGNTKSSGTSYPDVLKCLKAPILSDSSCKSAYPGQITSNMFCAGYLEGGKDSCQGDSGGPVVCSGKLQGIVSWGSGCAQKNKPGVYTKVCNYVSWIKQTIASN

[15] = target: Plasminogen (Mus musculus, UniProt P20918); assay: Inhibition of mouse plasmin after 15 mins using H-D-Ile-Pro-Arg-p-nitroanilide as substrate; method in brief: as §1
[16] = target: Plasminogen (Homo sapiens, UniProt P00747); assay: Inhibition of human plasmin after 15 mins using H-D-Ile-Pro-Arg-p-nitroanilide as substrate; method in brief: as §1
[17] = target: Plasma kallikrein (Homo sapiens, UniProt P03952); assay: Inhibition of human plasma kallikrein for 15 mins using H-D-Pro-Phe-Arg-p-nitroanilide as substrate; format: cell-free

Sequence of Tissue-type plasminogen activator (Mus musculus, UniProt P11214) (P11214 whole entry): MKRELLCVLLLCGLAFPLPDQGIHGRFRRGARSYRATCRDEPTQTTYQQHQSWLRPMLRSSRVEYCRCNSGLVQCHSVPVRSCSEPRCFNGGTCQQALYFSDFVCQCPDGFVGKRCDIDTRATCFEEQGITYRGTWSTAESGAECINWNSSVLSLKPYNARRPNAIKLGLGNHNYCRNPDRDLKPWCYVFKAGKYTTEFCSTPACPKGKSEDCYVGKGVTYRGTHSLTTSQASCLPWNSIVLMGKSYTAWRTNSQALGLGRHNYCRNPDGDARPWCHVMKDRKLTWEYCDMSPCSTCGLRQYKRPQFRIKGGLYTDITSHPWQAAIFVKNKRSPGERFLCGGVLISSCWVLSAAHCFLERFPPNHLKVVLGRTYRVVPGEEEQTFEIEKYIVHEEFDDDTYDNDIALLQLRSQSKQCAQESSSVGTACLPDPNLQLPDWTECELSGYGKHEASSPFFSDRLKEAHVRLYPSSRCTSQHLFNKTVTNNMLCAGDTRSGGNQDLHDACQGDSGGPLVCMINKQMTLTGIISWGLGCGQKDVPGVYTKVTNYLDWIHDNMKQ
Sequence of Vitamin K-dependent protein C (P04070 43-197 limits assumed): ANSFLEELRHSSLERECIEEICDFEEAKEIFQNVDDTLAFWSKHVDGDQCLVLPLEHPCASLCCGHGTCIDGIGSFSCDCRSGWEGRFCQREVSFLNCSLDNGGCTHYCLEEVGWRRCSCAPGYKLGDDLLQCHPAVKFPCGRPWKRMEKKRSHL
Sequence of Vitamin K-dependent protein C (P04070 212-461 limits assumed): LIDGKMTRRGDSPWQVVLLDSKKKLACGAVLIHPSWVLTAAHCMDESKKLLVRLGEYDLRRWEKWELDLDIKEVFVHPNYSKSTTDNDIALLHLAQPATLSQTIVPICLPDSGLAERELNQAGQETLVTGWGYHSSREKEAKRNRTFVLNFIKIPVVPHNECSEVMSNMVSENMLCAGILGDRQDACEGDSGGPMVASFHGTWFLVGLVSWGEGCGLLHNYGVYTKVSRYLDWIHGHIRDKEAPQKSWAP
Sequence of Tissue-type plasminogen activator (Homo sapiens, UniProt P00750) (P00750 whole entry): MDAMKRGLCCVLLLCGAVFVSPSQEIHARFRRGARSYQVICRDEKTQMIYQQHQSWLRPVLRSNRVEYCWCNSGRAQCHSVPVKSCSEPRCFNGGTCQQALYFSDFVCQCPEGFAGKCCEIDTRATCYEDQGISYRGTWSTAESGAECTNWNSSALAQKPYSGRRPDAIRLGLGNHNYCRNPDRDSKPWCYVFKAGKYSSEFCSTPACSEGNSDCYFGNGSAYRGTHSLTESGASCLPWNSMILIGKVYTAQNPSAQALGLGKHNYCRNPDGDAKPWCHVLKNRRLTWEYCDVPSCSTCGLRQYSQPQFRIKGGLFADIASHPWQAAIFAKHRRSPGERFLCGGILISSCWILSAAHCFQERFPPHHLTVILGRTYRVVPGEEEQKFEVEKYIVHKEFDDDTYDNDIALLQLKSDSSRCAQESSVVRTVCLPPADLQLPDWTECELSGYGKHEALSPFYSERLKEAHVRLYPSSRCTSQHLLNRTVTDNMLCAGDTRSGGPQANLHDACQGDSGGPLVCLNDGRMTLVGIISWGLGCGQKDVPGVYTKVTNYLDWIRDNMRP
Sequence of Coagulation factor XI (P03951 19-387 limits assumed): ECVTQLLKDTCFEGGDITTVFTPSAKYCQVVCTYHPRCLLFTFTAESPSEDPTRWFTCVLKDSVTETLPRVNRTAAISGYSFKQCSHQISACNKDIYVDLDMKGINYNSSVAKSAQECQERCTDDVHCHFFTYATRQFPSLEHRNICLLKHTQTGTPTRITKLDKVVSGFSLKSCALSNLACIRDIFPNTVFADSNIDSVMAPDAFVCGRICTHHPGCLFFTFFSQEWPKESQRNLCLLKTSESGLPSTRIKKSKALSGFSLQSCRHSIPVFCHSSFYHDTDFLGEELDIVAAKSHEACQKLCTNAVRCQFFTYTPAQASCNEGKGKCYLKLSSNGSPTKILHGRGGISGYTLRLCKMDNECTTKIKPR
Sequence of Coagulation factor XI (P03951 388-625 limits assumed): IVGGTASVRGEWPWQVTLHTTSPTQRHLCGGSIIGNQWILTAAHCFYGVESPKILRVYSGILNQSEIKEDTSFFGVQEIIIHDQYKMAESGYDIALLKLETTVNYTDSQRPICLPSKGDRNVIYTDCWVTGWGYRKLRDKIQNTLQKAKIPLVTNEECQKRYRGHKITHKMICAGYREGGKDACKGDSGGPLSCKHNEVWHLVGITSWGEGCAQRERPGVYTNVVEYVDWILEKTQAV
Sequence of Plasma kallikrein (Mus musculus, UniProt P26262) (P26262 20-390 limits assumed): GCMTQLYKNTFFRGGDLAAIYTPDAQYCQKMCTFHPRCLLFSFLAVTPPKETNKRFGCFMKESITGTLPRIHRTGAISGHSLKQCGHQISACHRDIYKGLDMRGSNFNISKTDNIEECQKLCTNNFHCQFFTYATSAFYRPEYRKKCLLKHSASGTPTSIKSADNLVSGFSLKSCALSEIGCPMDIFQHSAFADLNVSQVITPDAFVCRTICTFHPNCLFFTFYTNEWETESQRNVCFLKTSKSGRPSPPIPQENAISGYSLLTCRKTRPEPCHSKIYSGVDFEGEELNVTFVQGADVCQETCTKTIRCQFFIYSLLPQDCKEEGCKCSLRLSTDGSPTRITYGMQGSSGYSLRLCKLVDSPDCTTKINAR
Sequence of Plasma kallikrein (Mus musculus, UniProt P26262) (P26262 391-638 limits assumed): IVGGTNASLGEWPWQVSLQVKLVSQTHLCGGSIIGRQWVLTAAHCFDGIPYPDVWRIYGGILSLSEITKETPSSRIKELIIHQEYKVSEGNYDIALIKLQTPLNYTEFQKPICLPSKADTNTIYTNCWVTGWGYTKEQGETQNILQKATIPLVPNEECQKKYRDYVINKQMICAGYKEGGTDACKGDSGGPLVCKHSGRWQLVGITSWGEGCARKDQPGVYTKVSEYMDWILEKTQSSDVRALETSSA
Sequence of Urokinase-type plasminogen activator (Mus musculus) (P06869 21-178 limits assumed): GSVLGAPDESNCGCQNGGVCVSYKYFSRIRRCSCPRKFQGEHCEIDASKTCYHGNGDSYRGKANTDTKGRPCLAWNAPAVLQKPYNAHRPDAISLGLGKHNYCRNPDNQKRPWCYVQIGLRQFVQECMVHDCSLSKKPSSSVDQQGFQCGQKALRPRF
Sequence of Urokinase-type plasminogen activator (Mus musculus) (P06869 180-433 limits assumed): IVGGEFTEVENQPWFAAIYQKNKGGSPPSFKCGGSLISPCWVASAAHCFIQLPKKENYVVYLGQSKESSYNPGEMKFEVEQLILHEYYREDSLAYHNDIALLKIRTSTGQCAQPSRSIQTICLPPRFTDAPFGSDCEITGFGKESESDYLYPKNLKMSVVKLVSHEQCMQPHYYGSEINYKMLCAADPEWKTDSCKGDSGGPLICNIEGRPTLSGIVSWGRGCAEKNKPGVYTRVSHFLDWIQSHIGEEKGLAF
Sequence of Urokinase-type plasminogen activator (Mus musculus, UniProt P06869) (P06869 21-178 limits assumed): as the sequence (P06869 21-178 limits assumed) above
Sequence of Urokinase-type plasminogen activator (Mus musculus, UniProt P06869) (P06869 180-433 limits assumed): as the sequence (P06869 180-433 limits assumed) above
Sequence of Kallikrein-1 (P06870 whole entry): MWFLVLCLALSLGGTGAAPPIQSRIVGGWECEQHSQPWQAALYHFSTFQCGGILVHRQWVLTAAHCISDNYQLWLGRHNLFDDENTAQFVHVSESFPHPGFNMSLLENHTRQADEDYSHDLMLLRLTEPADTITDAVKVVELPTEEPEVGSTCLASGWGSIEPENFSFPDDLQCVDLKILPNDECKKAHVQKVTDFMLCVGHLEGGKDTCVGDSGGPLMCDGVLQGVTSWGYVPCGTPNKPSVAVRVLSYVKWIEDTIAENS
Sequence of Plasminogen (Mus musculus, UniProt P20918) (P20918 98-581 limits assumed): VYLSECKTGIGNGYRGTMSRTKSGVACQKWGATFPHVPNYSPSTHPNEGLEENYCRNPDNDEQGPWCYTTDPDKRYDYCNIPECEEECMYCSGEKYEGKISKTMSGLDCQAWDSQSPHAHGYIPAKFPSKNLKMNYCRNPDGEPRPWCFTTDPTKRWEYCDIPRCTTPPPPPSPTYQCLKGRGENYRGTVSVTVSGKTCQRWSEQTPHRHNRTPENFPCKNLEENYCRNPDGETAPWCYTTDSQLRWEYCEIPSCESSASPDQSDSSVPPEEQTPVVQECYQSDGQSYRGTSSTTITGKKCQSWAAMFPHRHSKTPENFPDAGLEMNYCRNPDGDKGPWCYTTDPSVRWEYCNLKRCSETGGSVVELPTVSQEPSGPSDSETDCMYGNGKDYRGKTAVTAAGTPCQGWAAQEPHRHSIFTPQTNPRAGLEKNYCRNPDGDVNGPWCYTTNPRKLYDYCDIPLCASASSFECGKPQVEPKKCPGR
Sequence of Plasminogen (Mus musculus, UniProt P20918) (P20918 582-812 limits assumed): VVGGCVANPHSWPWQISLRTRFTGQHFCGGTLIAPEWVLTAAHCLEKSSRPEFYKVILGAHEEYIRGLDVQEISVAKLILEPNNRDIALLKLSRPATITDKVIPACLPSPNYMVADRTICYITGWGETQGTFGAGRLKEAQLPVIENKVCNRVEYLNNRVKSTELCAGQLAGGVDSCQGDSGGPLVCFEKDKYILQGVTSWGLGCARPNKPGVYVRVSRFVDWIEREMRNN

Row | Ki [1] | Ki [2] | Ki [3] | Ki [4] | Ki [5] | Ki [6] | Activity [7] | Activity [8] | Ki [9] | Ki [10] | Ki [11] | Ki [12] | Ki [13] | Ki [14] | Ki [15] | Ki [16] | Ki [17] | SMILES
1 | > 1 mM | > 1 mM | > 1 mM | > 1 mM | > 1 mM | > 1 mM | – | – | – | – | – | – | – | – | – | – | – | CC(C)C[C@@H]1NC(=O)[C@H](Cc2ccc(O)cc2)NC(=O)[C@H](CC2CCN(C(=N)N)CC2)NC(=O)[C@H](CO)NC(=O)[C@H](Cc2ccc(O)cc2)NC(=O)[C@H](C)NC(=O)[C@@H]2CCCN2C(=O)[C@@H](N)CSSC[C@@H](C(=O)O)NC(=O)[C@H](CC(=O)O)NC1=O (H-CPAYS[Ala(1-amidino-4-piperidyl)]YLDC-OH; disulfide 1-10)
2 | > 1 mM | > 1 mM | > 1 mM | > 1 mM | > 1 mM | > 1 mM | 530 nM | 2 nM | – | – | – | – | – | – | – | – | – | CC(C)C[C@@H]1NC(=O)[C@H](Cc2ccc(O)cc2)NC(=O)[C@H](CCCNC(=N)N)NC(=O)[C@H](CO)NC(=O)[C@H](Cc2ccc(O)cc2)NC(=O)[C@H](C)NC(=O)[C@@H]2CCCN2C(=O)[C@@H](N)CSSC[C@@H](C(=O)O)NC(=O)[C@H](CC(=O)O)NC1=O (H-CPAYSRYLDC-OH; disulfide 1-10)
3 | > 1 mM | > 1 mM | > 1 mM | > 1 mM | > 1 mM | > 1 mM | – | – | > 1 mM | 43 nM | 12.1 µM | > 1 mM | 384 nM | 14.1 µM | 3.42 µM | 12.5 µM | 22 nM | CC(C)C[C@@H]1NC(=O)[C@H](C)NC(=O)[C@H](CC2CCN(C(=N)N)CC2)NC(=O)[C@H](Cc2ccccc2)NC(=O)[C@H](CCCNC(=N)N)NC(=O)[C@H](CCCCN)NC(=O)[C@@H]2CCCN2C(=O)[C@@H](N)CSSC[C@@H](C(=O)O)NC(=O)[C@H](Cc2ccccc2)NC1=O (H-CPKRF[Ala(1-amidino-4-piperidyl)]ALFC-OH; disulfide 1-10)
4 | > 1 mM | > 1 mM | > 1 mM | > 1 mM | > 1 mM | > 1 mM | – | – | – | – | – | – | – | – | – | – | – | CC(C)C[C@@H]1NC(=O)[C@H](C)NC(=O)[C@H](CC2CCN(C(=N)N)CC2)NC(=O)[C@H](Cc2ccccc2)NC(=O)[C@H](CCCNC(=N)N)NC(=O)[C@H](C)NC(=O)[C@@H]2CCCN2C(=O)[C@@H](N)CSSC[C@@H](C(=O)O)NC(=O)[C@H](Cc2c[nH]c3ccccc23)NC1=O (H-CPARF[Ala(1-amidino-4-piperidyl)]ALWC-OH; disulfide 1-10)
5 | > 1 mM | > 1 mM | > 1 mM | > 1 mM | > 1 mM | > 1 mM | – | – | – | – | – | – | – | – | – | – | – | CC(C)C[C@@H]1NC(=O)[C@H](C)NC(=O)[C@H](CC2CCN(C(=N)N)CC2)NC(=O)[C@H](Cc2ccccc2)NC(=O)[C@H](CCCNC(=N)N)NC(=O)[C@H](C)NC(=O)[C@@H]2CCCN2C(=O)[C@@H](N)CSSC[C@@H](C(=O)O)NC(=O)[C@H](Cc2ccccc2)NC1=O (H-CPARF[Ala(1-amidino-4-piperidyl)]ALFC-OH; disulfide 1-10)
